ChEMBL document CHEMBL4340510, “Design, synthesis, and biological evaluation of truncated deguelin derivatives as Hsp90 inhibitors” (Eur J Med Chem, 2019)
Calls of active or inactive are those of the source. The rule behind the calls is not given here.

Legend:
MCF7 [1] = assay: Potency index, ratio of deguelin IC50 to test compound IC50 for human MCF7 cells; assay type: functional
Outline: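 MTT assay on MCF-7 cells. Cells were seeded at 4,000/well and pre-incubated 24 h at 37 °C in humidified 5% CO2, then exposed to a range of compound concentrations for 72 h, with DMSO at no more than 0.25%. Absorbance was read at 570 nm, in quadruplicate, repeated three times. The IC50 for each test compound and for deguelin is the mean of three independent experiments, and the index is the deguelin IC50 divided by the compound IC50.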

MCF7 [2] = assay: Cell cycle arrest in human MCF7 cells assessed as increase in accumulation at S phase after 48 hrs by propidium iodide staining-based flow cytometry; assay type: functional
Outline: (§1)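 5×10^4 cells are seeded, incubated overnight, then treated 48 h. Cells are washed in cold PBS and fixed in 70% ethanol at −20 °C for 12 h. They are then stained with 100 µg/mL RNase plus 50 µg/mL PI in PBS, 37 °C for 30 min. DNA content is measured by flow cytometry.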

MCF7 [3] = assay: Induction of apoptosis in human MCF7 cells assessed as increase in early apoptotic cells at 0.5 to 4 uM after 36 hrs by Annexin V-FITC/propidium iodide double staining-based flow cytometry relative to control; assay type: functional
Outline: (§2)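 Cells (1×10^5/well) are cultured 24 h, then treated in triplicate for 36 h at 0.5, 1.0, 2.0 or 4.0 μM. Vehicle is 1‰ DMSO in complete medium. Cells are stained with FITC-Annexin V and PI for 15 min in the dark and analysed by flow cytometry. Mean±SD of three independent experiments.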

MCF7 [4] = assay: Antimigratory activity in human MCF7 cells at 250 to 1000 nM after 24 hrs by phase contrast inverted microscopy-based scratch wound healing assay; assay type: functional, cell-based
Outline: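 Cells are grown to confluence in DMEM with 10% FBS and scratched with a sterile 200 μL pipette tip. Wounds are imaged by phase contrast on an inverted microscope (10× objective) at 0, 24 and 48 h. Eight images per treatment are analysed by drawing lines at the wound edges of migrating cells.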

[5] = target: T1, Heat shock protein HSP90 (Homo sapiens) (UniProt P07900+P08238); assay: Inhibition of monoclonal antibody binding to HSP90 (unknown origin) by immunoprecipitation-based Western blot analysis; assay type: protein assay
MCF7 [6] = assay: Induction of apoptosis in human MCF7 cells assessed as rounding of nuclei at 0.5 to 4 uM after 36 hrs by hoechst 33258 staining-based fluorescence microscopy; assay type: functional, cell-based
Outline: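 Approximately 5×10^4 cells per well are exposed to 0, 0.5, 1.0, 2.0 or 4.0 μM for 36 h. Cells are PBS-washed and fixed in 4% paraformaldehyde for 30 min. They are stained with 20 μg/ml Hoechst 33258 for 15 min at room temperature in the dark, and nuclear morphology is examined by fluorescence microscopy.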

[7] = target: T1, Heat shock protein HSP90 (Homo sapiens); assay: Inhibition of HSP90 in human MCF7 cells assessed as down regulation of survivin expression after 48 hrs by Western blot analysis; assay type: cell-based
Outline: (§3)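 Cells are treated 48 h and washed twice in ice-cold PBS. They are lysed on ice for 20 min and spun at 13,000 g, 4 °C. 20 μg protein is run on 8-12% SDS-PAGE and transferred to PVDF. Membranes are probed overnight at 4 °C with primary antibodies (Bcl-xL, cleaved caspase-3, mTOR/p-mTOR, MAPK/p-MAPK, Akt/p-Akt, HIF-1α, survivin; β-actin/GAPDH loading). HRP secondary and chemiluminescence detection follow.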

[8] = target: T1, Heat shock protein HSP90 (Homo sapiens); assay: Inhibition of HSP90 in human MCF7 cells assessed as decrease in phosphorylation of MAPK after 48 hrs by Western blot analysis; assay type: cell-based; outline: as §3
[9] = target: T1, Heat shock protein HSP90 (Homo sapiens); assay: Inhibition of HSP90 in human MCF7 cells assessed as decrease in phosphorylation of mTOR after 48 hrs by Western blot analysis; assay type: cell-based; outline: as §3
MCF7 [10] = assay: Induction of apoptosis in human MCF7 cells assessed as increase in late apoptotic cells after 36 hrs by Annexin V-FITC/propidium iodide double staining-based flow cytometry; assay type: functional, cell-based; outline: as §2
MCF7 [11] = assay: Induction of apoptosis in human MCF7 cells assessed as increase in late apoptotic cells at 0.5 to 4 uM after 36 hrs by Annexin V-FITC/propidium iodide double staining-based flow cytometry relative to control; assay type: functional; outline: as §2
MCF7 [12] = assay: Antiinvasive activity in human MCF7 cells after 24 hrs by crystal violet dye-based transwell matrix penetration assay; assay type: functional, cell-based
Outline: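 Matrigel-coated transwell invasion chambers, 1×10^4 cells seeded in the upper chamber, 37 °C for 24 h. Non-invaded cells are swabbed off. Invaded cells on the underside are fixed in 1% paraformaldehyde, stained with crystal violet and counted in ten random 200× fields per well. Result is the mean cells per field, from three independent experiments.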

MCF7 [13] = assay: Cell cycle arrest in human MCF7 cells assessed as accumulation at S phase at 2 uM after 48 hrs by propidium iodide staining-based flow cytometry (reference value: 16.64%); assay type: functional; outline: as §1
MCF7 [14] = assay: Cell cycle arrest in human MCF7 cells assessed as accumulation at G2 phase at 2 uM after 48 hrs by propidium iodide staining-based flow cytometry (reference value: 22.74%); assay type: functional; outline: as §1
NCI-H1299 = assay: Antiproliferative activity against human NCI-H1299 cells assessed as inhibition of cell growth at 1 uM after 72 hrs by MTT assay relative to control; assay type: functional; details: NCI-H1299, 72 h, read-out: GI
Outline: (§4)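 Cells in RPMI 1640 are seeded at 4,000 cells/well and held 24 h at 37 °C, 5% CO2. Medium is replaced with compound-containing medium (DMSO ≤0.25%) for 72 h at 37 °C. MTT read-out by absorbance at 570 nm. Quadruplicate wells, repeated three times; values are means of three independent experiments.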

MCF7 [15] = assay: Cell cycle arrest in human MCF7 cells assessed as accumulation at G2 phase at 4 uM after 48 hrs by propidium iodide staining-based flow cytometry (reference value: 22.74%); assay type: functional; outline: as §1
MCF7 [16] = assay: Antiproliferative activity against human MCF7 cells after 72 hrs by MTT assay; assay type: functional, cell-based; details: MCF7, 72 h; outline: as §4
MCF7 [17] = assay: Induction of apoptosis in human MCF7 cells assessed as increase in early apoptotic cells after 36 hrs by Annexin V-FITC/propidium iodide double staining-based flow cytometry; assay type: functional, cell-based; outline: as §2
[18] = target: T1, Heat shock protein HSP90 (Homo sapiens); assay: Inhibition of HSP90 in human MCF7 cells assessed as down regulation of HIF-1alpha expression after 48 hrs by Western blot analysis; assay type: cell-based; outline: as §3
MCF7 [19] = assay: Cell cycle arrest in human MCF7 cells assessed as accumulation at G1 phase at 4 uM after 48 hrs by propidium iodide staining-based flow cytometry (reference value: 60.61%); assay type: functional; outline: as §1
A549 = assay: Antiproliferative activity against human A549 cells after 72 hrs by MTT assay; assay type: functional, cell-based; details: A549, 72 h; outline: as §4
MCF7 [20] = assay: Cell cycle arrest in human MCF7 cells assessed as accumulation at G2 phase at 0.5 uM after 48 hrs by propidium iodide staining-based flow cytometry (reference value: 22.74%); assay type: functional; outline: as §1
[21] = target: T1, Heat shock protein HSP90 (Homo sapiens); assay: Inhibition of HSP90 in human MCF7 cells assessed as decrease in phosphorylation of AKT after 48 hrs by Western blot analysis; assay type: cell-based; outline: as §3
MCF7 [22] = assay: Induction of apoptosis in human MCF7 cells assessed as increase in cleaved-caspase3 expression at 1 to 4 uM after 48 hrs by Western blot analysis; assay type: functional, cell-based; outline: as §3
[23] = target: T1, Heat shock protein HSP90 (Homo sapiens); assay: Induction of HSP90-mediated AKT degradation in human MCF7 cells assessed as increase in ubiquitinated AKT expression at 4 uM by coimmunoprecipitation-based Western blot assay; assay type: cell-based

With `COc1cc(OC)c(OC)cc1CC(=O)c1ccc2c(c1OC)C=CC(C)(C)O2` the “Ratio IC50” value (MCF7 [1]) was 3, the Activity (MCF7 [2]) was “Dose-dependent effect” and the Activity (MCF7 [3]) was 13.6 - 71.8%. For the same compound, the Activity (MCF7 [4]) was “Active”, the inhibition [5] was “Dose-dependent effect” and the Activity (MCF7 [6]) was “Active”. For the same compound, the inhibition [7] was “Dose-dependent effect”, the inhibition [8] was “Dose-dependent effect” and the inhibition [9] was “Dose-dependent effect”. The Activity (MCF7 [10]) was “Dose-dependent effect”, the Activity (MCF7 [11]) was 13.6 - 71.8% and the Activity (MCF7 [12]) was “Dose-dependent effect”. It also gave an Activity (MCF7 [13]) of 19.64%, an Activity (MCF7 [14]) of 34.16% and an inhibition of growth at 1 µM (NCI-H1299) of 40.3%. For the same compound, the Activity (MCF7 [15]) was 29.7%, the IC50 (MCF7 [16]) was 2510 nM and the Activity (MCF7 [17]) was “Dose-dependent effect”. The inhibition [18] was “Dose-dependent effect”, the Activity (MCF7 [19]) was 40.72% and the IC50 (A549) was 3460 nM. For the same compound, the Activity (MCF7 [20]) was 19.51%, the inhibition [21] was “Dose-dependent effect” and the Activity (MCF7 [22]) was “Active”. The Activity [23] was “Active”.
